Results published in ChEMBL document CHEMBL1152851, “Synthesis, cytotoxicity and effects of some 1,2,4-triazole and 1,3,4-thiadiazole derivatives on immunocompetent cells” (Eur J Med Chem, 2009).

Assays:
[1] = Stimulation of immune response in pretreated thymocytes isolated from Graffi myeloid tumor bearing hamster assessed as migration area after 16 hrs by indirect agarose technique; format: cell-based; conditions: cricetinae, thymocyte
Procedure, shortened: (§1)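 Cells came from treated tumor-bearing hamsters: spleen cells, thymocytes or blood lymphocytes. They were loaded into 3-mm wells cut in an agarose monolayer in 50 mm Petri dishes and kept 16 h at 37 °C, 5% CO2. The migration area was then measured. The migration index (LIF) is the ratio of experimental to control migration area. Values are means of three experiments.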

[2] = Stimulation of immune response in pretreated thymocytes isolated from Graffi myeloid tumor bearing hamster assessed as ratio of migration area of experimental cells to control cells after 16 hrs by indirect agarose technique; format: cell-based; conditions: cricetinae, thymocyte; procedure, shortened: as §1
[3] = Stimulation of immune response in pretreated thymocytes isolated from Graffi myeloid tumor bearing hamster assessed as rosette formation; format: cell-based; conditions: cricetinae, thymocyte
[4] = Stimulation of immune response in pretreated thymocytes isolated from Graffi myeloid tumor bearing hamster assessed as number of plaque forming cells after 24 hrs […]; format: cell-based; conditions: cricetinae, thymocyte
PBL [5] = experiment: Stimulation of immune response in pretreated PBL isolated from Graffi myeloid tumor bearing hamster assessed as rosette formation; format: cell-based; conditions: cricetinae
PBL [6] = experiment: Stimulation of immune response in pretreated […] isolated from Graffi myeloid tumor bearing hamster assessed as number of plaque forming cells after 24 hrs […]; format: cell-based; conditions: cricetinae
PBL [7] = experiment: Cytotoxicity against solid form of Graffi myeloid tumor bearing hamster PBL after 24 hrs by trypan blue assay; format: cell-based; conditions: Cricetinae
Procedure, shortened: (§2)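 Thymocytes and peripheral blood lymphocytes came from sexually mature hamsters bearing solid Graffi myeloid tumor. Compounds were made up at 0.5 mg/ml in DMSO, and this stock was diluted 1:10, 1:100, 1:1000 and 1:100,000. Equal volumes of cells and dilution were mixed and held 24 h at 37 °C in humidified 5% CO2. Survival was scored by 0.2% trypan blue exclusion under the microscope, and IC50 was derived.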

PBL [8] = experiment: Cytotoxicity against PBL isolated from solid form of Graffi myeloid tumor bearing hamster pretreated at 0.5 mg/ml, ip for 5 days measured after 24 hrs by trypan blue assay; conditions: Cricetinae
Procedure, shortened: (§3)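 Tumor-bearing hamsters first received compound at 0.5 mg/ml i.p. Thymocytes or blood lymphocytes were isolated five days later. These were exposed in vitro to serial dilutions of a DMSO stock (5 mg/ml) for 24 h at 37 °C, 5% CO2, then scored with 0.2% trypan blue. Each IC50 is the mean of three parallel samples in three independent experiments.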

[9] = Cytotoxicity against solid form of Graffi myeloid tumor bearing hamster thymocytes after 24 hrs by trypan blue assay; format: cell-based; conditions: cricetinae, thymocyte; procedure, shortened: as §2
[10] = Cytotoxicity against thymocytes isolated from solid form of Graffi myeloid tumor bearing hamster pretreated at 0.5 mg/ml, ip for 5 days measured after 24 hrs by trypan blue assay; conditions: cricetinae, thymocyte; procedure, shortened: as §3
[11] = Stimulation of immune response in pretreated spleen cells isolated from Graffi myeloid tumor bearing hamster assessed as migration area after 16 hrs by indirect agarose technique; format: cell-based; conditions: cricetinae; procedure, shortened: as §1
[12] = Stimulation of immune response in pretreated spleen cells isolated from Graffi myeloid tumor bearing hamster assessed as rosette formation; format: cell-based; conditions: cricetinae
[13] = Stimulation of immune response in pretreated spleen cells isolated from Graffi myeloid tumor bearing hamster assessed as number of plaque forming cells after 24 hrs by modified agar-plate method; format: cell-based; conditions: cricetinae
Procedure, shortened: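 Plaque-forming (haemolysin-producing B) cells were counted by the Cunningham–Szenberg method. Cells from treated tumor-bearing hamsters were mixed with complement and sheep red blood cells and loaded into chambers. Haemolytic zones were counted per 10⁶ lymphocytes. Values are means of three experiments, compared against cells from control animals.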

PBL [14] = experiment: Stimulation of immune response in pretreated PBL isolated from Graffi myeloid tumor bearing hamster assessed as migration area after 16 hrs by indirect agarose technique; format: cell-based; conditions: cricetinae; procedure, shortened: as §1
PBL [15] = experiment: Stimulation of immune response in pretreated PBL isolated from Graffi myeloid tumor bearing hamster assessed as ratio of migration area of experimental cells to control cells after 16 hrs by indirect agarose technique; format: cell-based; conditions: cricetinae; procedure, shortened: as §1
[16] = Stimulation of immune response in pretreated spleen cells isolated from Graffi myeloid tumor bearing hamster assessed as ratio of migration area of experimental cells to control cells after 16 hrs by indirect agarose technique; format: cell-based; conditions: cricetinae; procedure, shortened: as §1
[17] = Cytotoxicity against pretreated spleen cells isolated from Graffi myeloid tumor bearing hamster assessed as full lysis; format: cell-based; conditions: cricetinae

| Compound | Activity [1] [mm2] | Ratio [2] | Activity [3] | Activity [4] | Activity (PBL [5]) | Activity (PBL [6]) | IC50 (PBL [7]) [nM] | IC50 (PBL [8]) [nM] | IC50 [9] [nM] | IC50 [10] [nM] | Activity [11] [mm2] | Activity [12] | Activity [13] | Activity (PBL [14]) [mm2] | Ratio (PBL [15]) | Ratio [16] | Activity [17] |
| --- | --- | --- | --- | --- | --- | --- | --- | --- | --- | --- | --- | --- | --- | --- | --- | --- | --- |
| CCNC(=S)NNC(=O)c1ccc(-c2ccccc2)s1 | 202 | 0.104 | Not Active | 7800 | Not Active | 5200 | 1640 | 320 | 2100 | 3500 | 822 | Not Active | 2010 |  |  |  |  |
| Nn1c(-c2ccc(-c3ccccc3)s2)n[nH]c1=S | 1836 | 0.954 | Not Active | 19200 | Not Active | 19920 |  | 12 | 240 | 0.001 | 2332 | Not Active | 4700 |  |  |  |  |
| CCNc1nnc(-c2cc3c(s2)CCCC3)s1 | 1118 | 0.581 | Not Active | 15300 | Not Active | 14288 | 320 | 410 | 260 | 0.0052 | 1788 | Not Active | 3928 |  |  |  |  |
| Nn1c(-c2cc3c(s2)CCCC3)n[nH]c1=S | 1024 | 0.532 | Not Active | 7250 | Not Active | 5869 | 2670 | 140 | 2200 | 12 | 1286 | Not Active | 3920 | 1800 | 1.654 |  |  |
| CCn1c(-c2cc3c(s2)CCCC3)n[nH]c1=S | 997 | 0.518 | Not Active | 5287 | Not Active | 4992 | 1810 | 290 | 120 | 460 | 1823 | Not Active | 3700 |  | 0.001 | 0 |  |
| CCNC(=S)NNC(=O)c1cc2c(s1)CCCC2 | 146 | 0.08 | Not Active | 2040 | Not Active | 768 |  | 14 | 110 |  |  | Not Active |  |  |  |  | Toxic |
